For data set [1], the system named is Enterococcus faecium. In words: Antibacterial activity against vancomycin-resistant Enterococcus faecium OEF65 assessed as reduction in bacterial growth incubated for 24 hrs in presence of curcumin. It is filed as functional.
Data set [2] deals with Staphylococcus aureus. Nature of the data set: Antibacterial activity against methicillin-resistant Staphylococcus aureus NCTC 12493 assessed as reduction in colony formation at MIC measured up to 24 hrs by time kill assay. In kind it is functional, organism-based. Particulars: time hrs <=24. In short, it runs like this: (§1)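 Time-kill in 10 mL Mueller-Hinton 2 broth, 37 °C with continuous agitation, 24 h. Inoculum was a 1/1000 dilution of a 16 h overnight culture, about 10^6 CFU/mL. Single agents at 1× MIC; combination at 1× MIC polymyxin B plus 0.5× MIC curcumin. Samples at 0, 2, 4, 6 and 24 h were serially diluted and plated on IsoSensitest agar for CFU/mL.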

The subject of data set [3] is Enterococcus faecalis. In words: Synergistic antibacterial activity against […] Enterococcus faecalis ATCC 29212 assessed as fractional inhibitory concentration index measured after 24 hrs in presence of curcumin by checkerboard assay. It is filed as functional. The essentials: (§2)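 FICI was derived from checkerboard MICs. Synergy was defined as FICI ≤ 0.5 and additive as FICI > 0.5−4.0. Where an MIC was not reached, the dilution above the maximum dose was used in the FICI calculation. Experiments were run in triplicate and reported as means.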

For data set [4], the system named is Stenotrophomonas maltophilia. In words: Synergistic antibacterial activity against Stenotrophomonas maltophilia SMB07 assessed as fractional inhibitory concentration index measured after 24 hrs in presence of curcumin by checkerboard assay. In kind it is functional. The essentials:
(§3)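 FICI calculated from combination MICs; ≤0.5 taken as synergy and >0.5–4.0 as additive. Where an MIC was not reached, the dilution above the highest concentration tested was used in the calculation. Run in triplicate and reported as means.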

In data set [5] the test system is Pseudomonas aeruginosa. Nature of the data set: Antibacterial activity against Pseudomonas aeruginosa PAO1 assessed as reduction in bacterial growth incubated for 24 hrs in presence of curcumin. It is filed as functional.
Data set [6] has as its system Staphylococcus aureus. In words: Antibacterial activity against vancomycin-intermediate resistant Staphylococcus aureus Mu50 assessed as reduction in bacterial growth incubated for 24 hrs in presence of curcumin. In kind it is functional.
Data set [7] concerns Enterococcus faecium. Nature of the data set: Synergistic antibacterial activity against vancomycin-resistant Enterococcus faecium OEF65 assessed as fractional inhibitory concentration index measured after 24 hrs in presence of curcumin by checkerboard assay. In kind it is functional. In short, it runs like this:
as §2

Data set [8] relates to Stenotrophomonas maltophilia. In words: Synergistic antibacterial activity against Stenotrophomonas maltophilia NCTC 10258 assessed as fractional inhibitory concentration index measured after 24 hrs in presence of curcumin by checkerboard assay. It is filed as functional. The essentials: as §3
Data set [9] deals with Stenotrophomonas maltophilia. In words: Antibacterial activity against Stenotrophomonas maltophilia NCTC 10258 assessed as reduction in bacterial growth incubated for 24 hrs in presence of curcumin. It is filed as functional.
Data set [10] concerns Escherichia coli. Nature of the data set: Additive antibacterial activity against Escherichia coli NCTC 12241 assessed as fractional inhibitory concentration index measured after 24 hrs in presence of curcumin by checkerboard assay. It is filed as functional.
In data set [11] the test system is Acinetobacter baumannii. Nature of the data set: Synergistic antibacterial activity against Acinetobacter baumannii AB14 harboring OXA-23 clone 1 assessed as fractional inhibitory concentration index measured after 24 hrs in presence of curcumin by checkerboard assay. In kind it is functional. The essentials:
as §2

The subject of data set [12] is HaCaT. In words: Cytotoxicity against human HaCaT cells at 6.1 uM measured after 4 hrs by CyTox 96 nonradioactive assay relative to control. In kind it is cell-based.
Data set [13] relates to Staphylococcus aureus. Nature of the data set: Synergistic antibacterial activity against vancomycin-intermediate resistant Staphylococcus aureus Mu50 assessed as fractional inhibitory concentration index measured after 24 hrs in presence of curcumin by checkerboard assay. It is filed as functional. The essentials:
as §2

The subject of data set [14] is Acinetobacter baumannii. In words: Antibacterial activity against Acinetobacter baumannii NCTC 19606 assessed as reduction in bacterial growth incubated for 24 hrs in presence of polymyxin B. In kind it is functional.
For data set [15], the system named is Streptococcus pyogenes. Nature of the data set: Potentiation of polymyxin B-induced antibacterial activity against Streptococcus pyogenes SPY2 assessed as fold reduction in polymyxin B MIC measured after 24 hrs […] checkerboard assay. It is filed as functional. In short, it runs like this:
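Polymyxin B MIC measured alone and in combination with curcumin; fold reduction derived from the two MICs. Experiments run in triplicate and reported as mean values.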

Data set [16] deals with Pseudomonas aeruginosa. Nature of the data set: Antibacterial activity against Pseudomonas aeruginosa ATCC 27853 assessed as reduction in bacterial growth incubated for 24 hrs in presence of polymyxin B. In kind it is functional.
Data set [17] has as its system Pseudomonas aeruginosa. Nature of the data set: Potentiation of polymyxin B-induced antibacterial activity against Pseudomonas aeruginosa ATCC 27853 assessed as fold reduction in polymyxin B MIC measured after 24 hrs in presence of polymyxin B by checkerboard assay. In kind it is functional.
Data set [18] deals with Pseudomonas aeruginosa. Nature of the data set: Potentiation of polymyxin B-induced antibacterial activity against Pseudomonas aeruginosa PAO1 assessed as fold reduction in polymyxin B MIC measured after 24 hrs in presence of polymyxin B by checkerboard assay. In kind it is functional.
In data set [19] the test system is Staphylococcus aureus. In words: Antibacterial activity against Staphylococcus aureus ATCC 25923 assessed as reduction in bacterial growth incubated for 24 hrs in presence of polymyxin B. In kind it is functional.
Data set [20] has as its system HaCaT. In words: Cytotoxicity against human HaCaT cells at 43.4 uM measured after 4 hrs in presence of 1.5 uM polymyxin B by CyTox 96 nonradioactive assay relative to control. In kind it is cell-based.
Data set [21] deals with Pseudomonas aeruginosa. In words: Antibacterial activity against Pseudomonas aeruginosa PAO1 assessed as reduction in bacterial growth incubated for 24 hrs in presence of polymyxin B. In kind it is functional.
Data set [22] concerns Acinetobacter baumannii. Nature of the data set: Antibacterial activity against Acinetobacter baumannii ATCC 19606 assessed as reduction in bacterial colony formation at 0.5 fold MIC measured after 24 hrs by time kill assay. It is filed as functional, organism-based. Particulars: ATCC 19606 = CIP 70.34 = JCM 6841. In short, it runs like this:
(§4)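 Time-kill in Mueller-Hinton 2 broth. Inoculum was a 1/1000 dilution of a 16 h overnight culture, about 10^6 CFU/mL, 10 mL per tube. Arms were each agent alone at ×1 MIC, or the combination at ×1 MIC plus ×0.5 MIC partner. Incubated at 37 °C with continuous agitation for 24 h. Samples taken at 0, 2, 4, 6 and 24 h, serially diluted and plated on IsoSensitest agar for CFU counts.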

Data set [23] deals with Acinetobacter baumannii. In words: Antibacterial activity against Acinetobacter baumannii AB16 harboring OXA-23 clone 2 assessed as reduction in bacterial growth incubated for 24 hrs in presence of polymyxin B. It is filed as functional.
Data set [24] deals with Stenotrophomonas maltophilia. In words: Potentiation of polymyxin B-induced antibacterial activity against Stenotrophomonas maltophilia SMB07 assessed as fold reduction in polymyxin B MIC measured after 24 hrs in presence of polymyxin B by checkerboard assay. It is filed as functional.
The test system of data set [25] is Acinetobacter baumannii. Nature of the data set: Bactericidal activity against Acinetobacter baumannii NCTC 19606 assessed as bacterial cell death at 0.5 fold MIC measured after 4 to 6 hrs in presence of polymyxin B at MIC by time kill assay relative to control. In kind it is functional. As to conditions: time 4-6 hrs. The essentials: as §1
Data set [26] concerns Pseudomonas aeruginosa. In words: Bactericidal activity against Pseudomonas aeruginosa ATCC 27853 assessed as log reduction in colony forming units at 0.5 fold MIC measured after 24 hrs in presence of polymyxin B at MIC by time kill assay. It is filed as functional. The essentials:
as §4

In data set [27] the test system is Escherichia coli. Nature of the data set: Potentiation of polymyxin B-induced antibacterial activity against Escherichia coli EC204 harboring NDM-1 assessed as fold reduction in polymyxin B MIC measured after 24 hrs in presence of polymyxin B by checkerboard assay. In kind it is functional.
In data set [28] the test system is Pseudomonas aeruginosa. In words: Antibacterial activity against Pseudomonas aeruginosa PA30 harboring VIM-2 assessed as reduction in bacterial growth incubated for 24 hrs in presence of polymyxin B. In kind it is functional.
Data set [29] deals with Pseudomonas aeruginosa. Nature of the data set: Potentiation of polymyxin B-induced antibacterial activity against Pseudomonas aeruginosa PA14 assessed as fold reduction in polymyxin B MIC measured after 24 hrs in presence of polymyxin B by checkerboard assay. It is filed as functional.
Data set [30] relates to Escherichia coli. In words: Antibacterial activity against Escherichia coli EC204 harboring NDM-1 assessed as reduction in bacterial growth incubated for 24 hrs in presence of polymyxin B. In kind it is functional.

This note sets out measurements from ChEMBL document CHEMBL4715738, “In Vitro Antibacterial Activity of Curcumin-Polymyxin B Combinations against Multidrug-Resistant Bacteria Associated with Traumatic Wound Infections” (J Nat Prod, 2016).

The source made the active and inactive calls.

For the compound `CC[C@H](C)CCCCC(=O)N[C@@H](CCN)C(=O)N[C@H](C(=O)N[C@@H](CCN)C(=O)N[C@H]1CCNC(=O)[C@H]([C@@H](C)O)NC(=O)[C@H](CCN)NC(=O)[C@H](CCN)NC(=O)[C@H](CC(C)C)NC(=O)[C@@H](Cc2ccccc2)NC(=O)[C@H](CCN)NC1=O)[C@@H](C)O.O=S(=O)(O)O`, the minimal inhibitory concentration (MIC) in [1] stood at 1.5 µM; in [5], 0.012 µM; in data set [6], 1.5 µM; in data set [9], 0.008 µM. In addition, the outcome in data set [2] was inactive. For the same compound, the “fractional inhibitory concentration index (FICI)” value in data set [3] is listed as 0.251; in data set [4], 0.023; in data set [7], 0.281; in [8], 0.012; in data set [10], 0.52; in data set [11] it was 0.375. The “fractional inhibitory concentration index (FICI)” value in [13] came to 0.047. In addition, in data set [12], the Activity is 2%.
With `COc1cc(/C=C/C(=O)CC(=O)/C=C/c2ccc(O)c(OC)c2)ccc1O` [CURCUMIN], the MIC was determined as 22 µM in data set [14]; 174 µM in [16]; 87 µM in data set [19]; 43 µM in data set [21]; 22 µM in data set [23]; 174 µM in data set [28]. Moreover, the MIC in [30] turned out to be 174 µM. For the same compound, the “fold change (FC)” value in data set [15], in data set [17], in data set [18], in data set [24], in data set [27] and in [29] was 3 each time. Also, the Activity in [20] is reported as 22%; in data set [25] it was 100%; in [26] it was >3 log10CFU/ml. Moreover, the result in [22] was inactive.
